The list is not random: actives were taken first. Their share in the collection is about 2.2%.
DENV2 CPE rescue – inhibitors of DENV2 cytopathic effect; DENV2-infected cells, cytopathic effect rescue, plate reader; hit rate 1.7% among 350,000; CPE inhibition, % at 9.99 µM; in the data active = CPE inhibition above about 20%, passing the limit was not always enough; tested in BHK-21 cells;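 note: 0% = median of neutral control wells and 100% = median of positive control wells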
Statin myotox sup – suppression of simvastatin myotoxicity | C2C12 myotubes + simvastatin, ATP luminescence, 48 h; scaled: DMSO 0, geranylgeraniol control 100 | rescue of ATP level, % at 7.49 µM | hit rate 0.78% among 330,000 | AID 602340;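 active = mean ATP rescue above about 67%, or every replicate alone reaching that limit, limit read from the data, passing the limit was not always enough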;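 note: myotubes were challenged with 10 µM simvastatin during compound exposure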
E-selectin induc – E-selectin induction on HUVECs. HUVEC E-selectin immunofluorescence imaging; normalized: neutral wells 0, TNF-alpha wells 100. P16581. hit rate 0.37% among 260,000. activation, % at 7.58 µM;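 active = mean E-selectin-positive cell signal at least 10% of the positive control, reached in at least 60% of replicates, without over 20% cell loss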
Target sequence (P16581 whole entry, looked up): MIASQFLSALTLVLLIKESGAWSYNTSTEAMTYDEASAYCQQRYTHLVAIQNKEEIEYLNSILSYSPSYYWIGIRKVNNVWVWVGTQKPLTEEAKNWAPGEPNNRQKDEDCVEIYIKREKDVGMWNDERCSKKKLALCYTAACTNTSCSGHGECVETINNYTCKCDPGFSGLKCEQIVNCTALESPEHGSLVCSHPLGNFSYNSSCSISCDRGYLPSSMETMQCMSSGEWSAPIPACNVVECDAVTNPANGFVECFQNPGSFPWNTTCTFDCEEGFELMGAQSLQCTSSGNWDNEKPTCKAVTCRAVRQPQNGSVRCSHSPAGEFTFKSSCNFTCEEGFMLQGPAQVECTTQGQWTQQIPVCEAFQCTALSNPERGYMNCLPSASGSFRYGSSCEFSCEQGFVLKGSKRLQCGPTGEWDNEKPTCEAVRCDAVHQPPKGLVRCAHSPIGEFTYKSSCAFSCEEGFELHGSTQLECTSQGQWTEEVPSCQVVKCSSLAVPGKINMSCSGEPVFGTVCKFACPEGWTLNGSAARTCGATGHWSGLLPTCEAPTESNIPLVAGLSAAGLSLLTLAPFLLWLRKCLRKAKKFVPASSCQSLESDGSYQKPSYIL
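System: HUVEC / Compound: single concentration / Signal: immunofluorescence imaging / Read-out: percent E-selectin-positive cells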
Active calls of the source: *; ! = not active in a repeat.

How did Cc1ccc(C(=O)Nc2nc(-c3ccccn3)cs2)o1 do in these assays?
DENV2 CPE rescue: 4.5

Results for CCCNC(=O)N1C[C@@H](O)COC[C@@H]2O[C@@H](CC(=O)NCc3ccc(Cl)c(Cl)c3)CC[C@H]21 ?
DENV2 CPE rescue: -3.5; Statin myotox sup: -16.5; E-selectin induc: 0.1

Results for Cc1cc(C)n(CC(O)COc2c(C)cccc2C)n1 (centres undefined) ?
DENV2 CPE rescue: -1.3; E-selectin induc: 0.3

Results for CC(C)NC(=O)Nc1ccc2c(c1)C(=O)N([C@H](C)CO)C[C@@H](C)[C@H](CN(C)Cc1ccc(C(F)(F)F)cc1)OCCCC[C@@H](C)O2 ?
DENV2 CPE rescue: 31.5*

What do the screens show for `Cc1noc(C)c1NC(=O)N(C)C[C@@H]1Oc2c(cccc2N(C)C)C(=O)N([C@H](C)CO)C[C@H]1C`?
DENV2 CPE rescue: -7.4; Statin myotox sup: -13.9; E-selectin induc: 0.2

Results for COc1ccc(C(CNC(=O)COc2cc(C)ccc2Cl)N2CCCCC2)cc1 (centres undefined) ?
DENV2 CPE rescue: 37.2*

Results for COc1ccc(S(=O)(=O)Nc2cc(C(=O)NCCCOC(C)C)ccc2N2CCOCC2)cc1 ?
DENV2 CPE rescue: 9.4

How did CCc1cc(C(=O)Nc2nc(-c3ccccn3)cs2)sc1C do in these assays?
DENV2 CPE rescue: 3.9; Statin myotox sup: -38.1; E-selectin induc: 29.4*

How did CNC[C@@H]1Oc2ccc(NC(=O)CCCN(C)C)cc2C(=O)N([C@@H](C)CO)C[C@@H]1C do in these assays?
DENV2 CPE rescue: -2.8; Statin myotox sup: 12.0; E-selectin induc: 0.0

Results for CC(=O)Nc1ccc(OCCCN2CCC(C(O)(c3ccccc3)c3ccccc3)CC2)cc1 ?
DENV2 CPE rescue: 34.1*; E-selectin induc: 0.9

Results for CC(=O)Nc1ccc(NC(=O)C(C)OC(=O)C2CCN(S(=O)(=O)c3ccccc3C(F)(F)F)CC2)cc1 (centres undefined) ?
DENV2 CPE rescue: -7.6; Statin myotox sup: 14.1; E-selectin induc: 3.0

Results for Cc1cccc(S(=O)(=O)N[C@H]2CC[C@@H](CCNC(=O)CCN3CCCCC3)O[C@H]2CO)c1 ?
DENV2 CPE rescue: 3.9; Statin myotox sup: 12.7; E-selectin induc: -0.4

How did COc1ccc2c3c(n(C)c2c1)[C@H](CO)N(C(=O)c1ccccc1)CC31CN(C(=O)c2ccccc2)C1 do in these assays?
DENV2 CPE rescue: 7.4; E-selectin induc: 0.0

How did Cc1ccccc1S(=O)(=O)N1C[C@@H](O)COC[C@@H]2O[C@H](CC(=O)N3CCC(Cc4ccccc4)CC3)CC[C@H]21 do in these assays?
DENV2 CPE rescue: 4.8; Statin myotox sup: -10.4; E-selectin induc: -0.1

How did O=C(NC[C@@H]1[C@@H](c2ccccc2)[C@@H](CO)N1C(=O)C1CCC1)NC1CCCC1 do in these assays?
DENV2 CPE rescue: inconclusive; Statin myotox sup: -0.4; E-selectin induc: 0.1

How did O=C(CSc1nc2ccccc2c(=O)n1CC1CCCO1)NCC1CCCO1 (centres undefined) do in these assays?
Statin myotox sup: -2.4

How did Cn1c(/N=C/c2c(O)ccc3ccccc23)nc2ccccc21 do in these assays?
Statin myotox sup: 75.2*

How did C[C@@H]1CN([C@@H](C)CO)C(=O)c2cc(C3=CCCCC3)cnc2O[C@@H]1CN(C)C(=O)CN1CCOCC1 do in these assays?
DENV2 CPE rescue: 4.3; Statin myotox sup: 5.8; E-selectin induc: 0.3

What do the screens show for `CN1c2ccc(-c3cccc(F)c3)cc2[C@@H]2[C@@H](CCN2C(=O)C2CCCC2)[C@@H]1CO`?
Statin myotox sup: 21.9; E-selectin induc: 0.1

Results for O=C(C[C@H]1CC[C@H](NC(=O)CN2CCOCC2)[C@@H](CO)O1)NCCc1ccncc1 ?
DENV2 CPE rescue: 3.0; Statin myotox sup: -7.3; E-selectin induc: 0.3

Results for Cc1cc(C)n(C(=O)c2ccc(S(=O)(=O)NCC3CCCO3)cc2)n1 (centres undefined) ?
Statin myotox sup: 111.8*

What do the screens show for `Cc1cc(C)nc(SCC(=O)N/N=C/c2cccc([N+](=O)[O-])c2)n1`?
DENV2 CPE rescue: -5.3

Results for C[C@@H]1CN([C@@H](C)CO)C(=O)Cc2cc(NS(=O)(=O)c3cccs3)ccc2O[C@@H]1CN(C)C ?
DENV2 CPE rescue: 5.6; Statin myotox sup: 25.8; E-selectin induc: 8.2

Results for C[C@H](CO)N1C[C@H](C)[C@H](CN(C)S(=O)(=O)c2cccs2)Oc2ccc(NC(=O)Nc3cccc4ccccc34)cc2C1=O ?
DENV2 CPE rescue: -3.0; Statin myotox sup: 42.0; E-selectin induc: -0.2

How did O=C(c1cccc(F)c1)N1CC[C@@H]2[C@H]1c1cc(C#Cc3cccc(F)c3)ccc1N[C@@H]2CO do in these assays?
DENV2 CPE rescue: -4.2; Statin myotox sup: -0.2; E-selectin induc: 0.4

What do the screens show for `C[C@@H]1CCCCO[C@@H](CN(C)Cc2ccc(C(=O)O)cc2)[C@H](C)CN([C@@H](C)CO)C(=O)c2cc(NC(=O)CCCN(C)C)ccc2O1`?
DENV2 CPE rescue: 38.4*; E-selectin induc: -0.2

What do the screens show for `COc1ccc(CN2CC3(CCN(C(=O)C4CC4)CC3)c3c(n(C)c4cc(OC)ccc34)[C@H]2CO)cc1`?
DENV2 CPE rescue: -3.1; E-selectin induc: -0.2

What do the screens show for `O=C(CCCc1ccccc1)Nc1cccc([N+](=O)[O-])c1`?
DENV2 CPE rescue: 39.9*; Statin myotox sup: -11.0

What do the screens show for `CCCc1c(C(=O)N/N=C/c2ccoc2)nnn1-c1nonc1N`?
DENV2 CPE rescue: 20.8*; Statin myotox sup: -1.7; E-selectin induc: -0.2

Results for Cc1nnc(-c2ccccc2)c(=O)n1/N=C/c1c(O)ccc2ccccc12 ?
Statin myotox sup: 84.1*

Results for O=C(C[C@H]1CC[C@H]2[C@@H](COC[C@H](O)CN2C(=O)c2ccncc2)O1)NCc1cccc(F)c1 ?
DENV2 CPE rescue: 4.5; Statin myotox sup: -19.5; E-selectin induc: 0.0

What do the screens show for `COCC(=O)N1C[C@@H](C)[C@H](OC)CN(C)C(=O)c2cc(NC(=O)c3ccccc3)ccc2OC[C@@H]1C`?
DENV2 CPE rescue: 10.3; Statin myotox sup: -11.5; E-selectin induc: -0.2

Results for Cc1ccc(S(=O)(=O)N2CCN(C(=O)c3ccccc3)CC2)cc1 ?
Statin myotox sup: -1.5

How did NC(=O)[C@@H]1CCCNc2c(I)cc([N+](=O)[O-])cc2C(=O)N[C@@H](CCC(=O)O)C(=O)N[C@@H](CO)C(=O)N1 do in these assays?
Statin myotox sup: 8.7

Results for C[C@H](CO)N1C[C@H](C)[C@@H](CN(C)Cc2ccc(Oc3ccccc3)cc2)Oc2ccc(NC(=O)CCC(F)(F)F)cc2CC1=O ?
DENV2 CPE rescue: -3.6; Statin myotox sup: 93.2*; E-selectin induc: 8.2

Screening results deposited in PubChem by Broad Institute.
